# Key:
# [1] = molecular target: T1, Prostaglandin E synthase (Homo sapiens) (UniProt O14684); test: Inhibition of mPGES1 in IL1beta-stimulated human A549 cell microsomes assessed as residual activity at 10 uM using PGH2 as substrate preincubated for 15 mins followed by substrate addition and measured after 1 min by RP-HPLC analysis relative to control
# T1 sequence (whole entry): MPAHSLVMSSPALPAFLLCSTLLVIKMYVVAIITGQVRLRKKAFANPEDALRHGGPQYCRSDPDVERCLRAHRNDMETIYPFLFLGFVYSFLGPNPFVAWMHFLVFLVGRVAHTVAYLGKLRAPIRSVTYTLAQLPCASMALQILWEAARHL
# In short: (§1)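 mPGES-1 source was microsomes from A549 cells treated 48 h with IL-1β (1 ng ml–1), obtained by sonication and differential centrifugation (10 000×g, then 174 000×g, 4 °C). Microsomes diluted in 0.1 M potassium phosphate pH 7.4 with 2.5 mM glutathione. Compound or DMSO vehicle added for 15 min at 4 °C; 20 μM PGH2 then reacted 1 min at 4 °C. Stopped with FeCl2/citric acid containing 11β-PGE2; PGE2 measured by SPE and RP-HPLC.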
# [2] = molecular target: T2, Polyunsaturated fatty acid 5-lipoxygenase (Homo sapiens) (UniProt P09917); test: Inhibition of 5-LO in human neutrophils assessed as residual activity at 10 uM using arachidonic acid as substrate preincubated for 10 mins followed by substrate addition and measured after 10 mins by RP-HPLC analysis
# T2 sequence (whole entry): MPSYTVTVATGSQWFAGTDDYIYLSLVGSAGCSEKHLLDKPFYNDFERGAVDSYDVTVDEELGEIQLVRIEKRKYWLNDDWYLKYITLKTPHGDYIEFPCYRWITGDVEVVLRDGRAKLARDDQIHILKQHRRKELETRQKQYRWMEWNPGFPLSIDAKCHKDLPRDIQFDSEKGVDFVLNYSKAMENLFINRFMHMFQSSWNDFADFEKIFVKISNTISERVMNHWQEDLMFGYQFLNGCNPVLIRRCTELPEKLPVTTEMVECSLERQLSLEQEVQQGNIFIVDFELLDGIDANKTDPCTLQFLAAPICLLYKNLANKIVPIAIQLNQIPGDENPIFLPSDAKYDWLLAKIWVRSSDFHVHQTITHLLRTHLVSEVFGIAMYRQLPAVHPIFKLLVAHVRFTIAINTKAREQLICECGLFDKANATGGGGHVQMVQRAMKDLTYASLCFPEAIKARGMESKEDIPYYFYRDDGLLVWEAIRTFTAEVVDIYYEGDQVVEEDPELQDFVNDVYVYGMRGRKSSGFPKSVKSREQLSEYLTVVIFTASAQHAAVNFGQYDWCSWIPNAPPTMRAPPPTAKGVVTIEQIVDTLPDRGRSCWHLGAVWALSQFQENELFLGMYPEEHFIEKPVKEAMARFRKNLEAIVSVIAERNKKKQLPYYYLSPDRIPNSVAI
# In short: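 Freshly isolated human peripheral-blood neutrophils at 5 × 10^6 cells per ml in PBS pH 7.4 with 1 mM CaCl2 and 1 mg mL–1 glucose. Cells pre-treated 10 min with compound in DMSO (final 0.1%). Stimulated with 2.5 μM Ca2+ ionophore A23187 plus 20 μM arachidonic acid for 10 min at 37 °C, then stopped on ice with methanol. After C18 solid-phase extraction, LTB4 all-trans isomers and 5-H(P)ETE quantified by RP-HPLC against PGB1 internal standard.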
# Prostaglandin E synthase = molecular target: T3, Prostaglandin E synthase (Homo sapiens, UniProt O14684); test: Inhibition of mPGES1 in IL1beta-stimulated human A549 cell microsomes using PGH2 as substrate preincubated for 15 mins followed by substrate addition and measured after 1 min by RP-HPLC analysis; in short: as §1
# T3 sequence (O14684 whole entry): T1 sequence (whole entry)
Structure (SMILES),Activity [1],Activity [2],IC50 (Prostaglandin E synthase)
CC(=O)N[C@H]1[C@H](Oc2ccc(Nc3nc(-c4ccc(Cl)cc4)nc4ccccc34)cc2)O[C@H](CO)[C@@H](O)[C@H]1O,80.1%,,
CCOc1ccc(C2C(C(=O)c3cc4ccccc4o3)=C(O)C(=O)N2c2nnc(SCc3ccc(Cl)cc3)s2)cc1OC (configuration not stated),30.5%,92.5%,3700 nM
CCOc1ccc(N2CC(c3nc4ccccc4n3CCOc3ccc(Cl)cc3)CC2=O)cc1 (configuration not stated),65.3%,,
CCOC(=O)C1CCCN(c2nc3c(C)cccn3c(=O)c2/C=C(\C#N)C(=O)NCc2ccccc2)C1 (configuration not stated),86.8%,,
COc1ccc(C(=O)N/C(=C\c2ccc(-c3cccc(C(F)(F)F)c3)o2)C(=O)NC(C)(C)C)cc1,88.6%,,
Cc1sc2ncn(CC(=O)Nc3ccc(Oc4ccccc4)cc3)c(=O)c2c1-c1ccccc1,82.6%,,
O=C(C1=C(O)C(=O)N(c2ncc(S(=O)(=O)c3ccc([N+](=O)[O-])cc3)s2)C1c1cccc(Cl)c1)c1ccc(Cl)cc1 (configuration not stated),25%,56.6%,1900 nM
COc1ccc(C(=O)N/C(=C\c2ccc(-c3ccccc3Cl)o2)C(=O)NCCCO)cc1,72.1%,,

# Source: ChEMBL document CHEMBL4480369, “Discovery of 3-hydroxy-3-pyrrolin-2-one-based mPGES-1 inhibitors using a multi-step virtual screening protocol” (Medchemcomm, 2018)
